Experimental data of several laboratories.
Lines come from different studies, so protocols differ.
Target: Sodium-dependent serotonin transporter (SLC6A4, Homo sapiens, UniProt P31645)

Compound	read-out	mode	method	tested at	inhibition
COc1ccc(S(=O)(=O)N2CCCCC2)cc1C	ligand displacement	–	radioligand	10 µM	< 30%
C[C@H](C(=O)N[C@H]1COc2ccccc2[C@@H]1S(C)(=O)=O)c1ccc(F)cc1	transporter uptake	inhibitor	–	10 µM	11%
CCN(CC)CCCC[C@H](NC(=O)[C@H](CC(C)C)NC(=O)[C@H](C)NC(=O)[C@H](Cc1ccccc1)NC(=O)c1ccc(C(C)(C)C)cc1)C(=O)N[C@@H](CO)C(=O)OC	ligand displacement	–	radioligand	10 µM	5%
CCc1ccccc1C(=O)Nc1n[nH]c2c(C)c(F)c(C3C(C#N)=C(C)N(C)C(C)=C3C#N)cc12	ligand displacement	–	–	10 µM	-6.24%
c1ccc(C(NCCNC(c2ccccc2)c2ccccc2)c2ccccc2)cc1	transporter uptake	inhibitor	–	10 µM	29%
C[C@H](NC(=O)Nc1cc2[nH]ncc2c(CO)n1)c1ccccn1	cell-free assay	–	–	10 µM	-0.787%
COCc1c(-c2cc3cc(C)cc(OC)c3s2)c2c(N)ncnn2c1CN1CCNC(=O)C1	ligand displacement	–	radioligand	10 µM	3%
CC(C)N1CCC[C@H]1CNC(=O)c1cn(C2CCCC2)c(=O)c2c1c1ccccc1n2C	ligand displacement	–	radioligand	10 µM	22%
Clc1ccc2c(C3CCN(CCc4c[nH]c5ccccc45)CC3)c[nH]c2c1	ligand displacement	–	radioligand	10 µM	99%
CN(CCN1CCC(OC(=O)Nc2ccccc2-c2ccccc2)CC1)C(=O)c1ccc(CN2CCC(C(N)=O)CC2)cc1	ligand displacement	–	radioligand	1 µM	-1%
